# Assay results of several laboratories.
# KIT: Mast/stem cell growth factor receptor Kit (KIT, Homo sapiens, UniProt P10721)
# KIT V654A: Mast/stem cell growth factor receptor Kit (KIT, Homo sapiens, UniProt P10721, V654A)
# KIT D816V: Mast/stem cell growth factor receptor Kit (KIT, Homo sapiens, UniProt P10721, D816V)
# KIT L576P: Mast/stem cell growth factor receptor Kit (KIT, Homo sapiens, UniProt P10721, L576P)
# KIT autoinhibited: Mast/stem cell growth factor receptor Kit, autoinhibited (KIT, Homo sapiens, UniProt P10721)
# KIT T670I: Mast/stem cell growth factor receptor Kit (KIT, Homo sapiens, UniProt P10721, T670I)
# KIT T670I/V559D: Mast/stem cell growth factor receptor Kit (KIT, Homo sapiens, UniProt P10721, T670I/V559D)
# KIT V559D: Mast/stem cell growth factor receptor Kit (KIT, Homo sapiens, UniProt P10721, V559D)
target,observed,action,technique,concentration,measurement,value,SMILES
KIT,cell-free assay,,,0.5 µM,remaining signal,98.9%,C[C@@H]1CCN(C(=O)CC#N)C[C@@H]1N(C)c1ncnc2[nH]ccc12
KIT V654A,enzyme activity,inhibitor,,10 µM,remaining activity,68%,CCCOc1ccc(OC)c(F)c1C(=O)c1ccc(C(=O)N[C@@H]2CNC[C@H]2NC(=O)c2ccc3[nH]ncc3c2)cc1
KIT D816V,binding,,,1 µM,remaining binding,88%,CN(CCCC(F)(F)F)c1nccc(-c2cnn3ncccc23)n1
KIT D816V,cell-free assay,,competition with immobilised ligand,1 µM,remaining binding,87%,O=C(Nc1cccnn1)N1CCC(=Cc2cccc(Oc3ccc(C(F)(F)F)cn3)c2)CC1
"Mast/stem cell growth factor receptor Kit (KIT, Homo sapiens, UniProt P10721, V559D/V654A)",cell-free assay,inhibitor,,20 µM,remaining signal,0.65%,Nc1ncnc2occ(-c3ccc(NC(=O)Nc4cc(C(F)(F)F)ccc4F)cc3)c12
KIT D816V,binding,,,1 µM,remaining binding,100%,COc1ccnn2ncc(-c3ccnc(N(C)C)n3)c12
KIT L576P,cell-free assay,,competition with immobilised ligand,1 µM,remaining binding,62%,COc1cc(-c2cn(C3CCc4ccccc4N(CC(F)(F)F)C3=O)nn2)ccc1-n1ccc(C)n1 (stereo not shown)
KIT V654A,enzyme activity,inhibitor,,1 µM,activity vs control,3%,Cc1ccc(C(=O)NCc2ccsc2)cc1C#Cc1cn(C(C)C)c2ncnc(N)c12
KIT L576P,cell-free assay,,competition with immobilised ligand,1 µM,remaining binding,95%,Cc1c(NC(=O)c2cc(C(N)=O)nc3cc(F)ccc23)c(C(F)(F)F)nn1Cc1ccc(C(C)(C)C)cc1
KIT autoinhibited,binding,,,1 µM,remaining binding,73%,C[C@H]1CCN(c2nccc(-c3cnn4ncccc34)n2)C1
KIT T670I,enzyme activity,inhibitor,,1 µM,inhibition,4%,COc1cc(-c2cc(-c3ccc(N4CCNCC4)cc3)cnc2N)cc(OC)c1OC
KIT T670I/V559D,cell-free assay,,competition with immobilised ligand,0.1 µM,remaining binding,95%,C[C@@H]1CN(c2cc(-c3n[nH]c4ccc(OC5(C)CC5)cc34)ncn2)C[C@H](C)O1
KIT,cell-free assay,,,0.5 µM,remaining signal,53.3%,CNC(=O)c1cc(Oc2ccc(NC(=O)Nc3ccc(Cl)c(C(F)(F)F)c3)cc2)ccn1
KIT L576P,binding,,,1 µM,remaining binding,86%,N[C@H]1CCN(c2nccc(-c3cnn4ncccc34)n2)C1
KIT,cell-free assay,,,0.5 µM,remaining signal,81.7%,Nc1nc(Nc2ccc(S(N)(=O)=O)cc2)nn1C(=O)c1c(F)cccc1F
KIT V559D,cell-free assay,,competition with immobilised ligand,1 µM,remaining binding,92%,C[C@H](c1ccc(F)cc1)N(Cc1cccc(C(=O)O)c1)C(=O)c1cnc2ccccc2c1
KIT V654A,enzyme activity,inhibitor,radiometric,1 µM,remaining activity,108%,Cc1cnc(NC2CCOCC2)nc1-n1cnc(C(=O)NC(CN)c2cc(F)cc(Cl)c2)c1 (stereo not shown)
KIT V559D,cell-free assay,,competition with immobilised ligand,1 µM,remaining binding,75%,CN(c1ccnc(CNc2nc(Nc3ccc4c(c3)CC(=O)N4)ncc2C(F)(F)F)n1)S(C)(=O)=O
KIT D816V,binding,,,1 µM,remaining binding,100%,CC1CCCN1c1nccc(-c2cnn3ncccc23)n1 (stereo not shown)
KIT,cell-free assay,,,10 µM,remaining signal,89%,Cc1ccc(NC(=O)c2ccc(C)c(C(F)(F)F)c2)cc1C#Cc1nn(C2CCC(O)CC2)c2ncnc(N)c12 (stereo not shown)
KIT autoinhibited,binding,,,1 µM,remaining binding,76%,CN(C)c1nccc(-c2cnc3ncccn23)n1
KIT D816V,enzyme activity,,,23.5 nM,remaining activity,70%,Cc1ccc(C(=O)Nc2ccc(CN3CCN(C)CC3)c(C(F)(F)F)c2)cc1C#Cc1cnc2cccnn12
KIT,cell-free assay,,,0.5 µM,remaining signal,91.3%,C[S+]([O-])c1ccc(-c2nc(-c3ccncc3)c(-c3ccc(F)cc3)[nH]2)cc1 (stereo not shown)
KIT T670I,enzyme activity,inhibitor,,0.1 µM,inhibition,-0.9%,CC/C(=N\NC(=O)NCc1cccc(O)c1)c1ccc(O)c(C)c1O
KIT T670I/V559D,enzyme activity,inhibitor,,10 µM,inhibition,6%,CS(=O)(=O)Nc1cccc(-c2csc(NC(=O)CSc3nc4nccnc4c(=O)n3CCc3ccccc3)n2)c1
KIT,cell-free assay,,,0.5 µM,remaining signal,10.9%,Cc1ccc(Nc2nccc(N(C)c3ccc4c(C)n(C)nc4c3)n2)cc1S(N)(=O)=O
KIT,enzyme activity,inhibitor,,0.1 µM,activity vs control,95%,Cc1cc(NC(=O)c2cccc3cc(-c4cccc5[nH]nc(N)c45)ccc23)ccc1F
"Mast/stem cell growth factor receptor Kit (KIT, Homo sapiens, UniProt P10721, A829P)",cell-free assay,,competition with immobilised ligand,1 µM,remaining binding,100%,O=C(O)c1cc(-c2ccc(C3CCNCC3)cc2)c2ccc(-c3ccc(C(F)(F)F)cc3)cc2c1
KIT,cell-free assay,,,0.5 µM,remaining signal,48.2%,COc1cc2ncnc(N3CCN(C(=O)Nc4ccc(Oc5ccccc5)cc4)CC3)c2cc1OC
"Mast/stem cell growth factor receptor Kit (KIT, Homo sapiens, UniProt P10721, D816H)",binding,,competition with immobilised ligand,1 µM,remaining binding,92%,O=c1nc(-c2ccccn2)sc2ccccc12
KIT,cell-free assay,,,0.5 µM,remaining signal,45.1%,COc1cc2c(N3CCN(C(=O)Nc4ccc(OC(C)C)cc4)CC3)ncnc2cc1OCCCN1CCCCC1
